In brackets after ≈: the same amount, converted by molar mass.

This is an account of results in ChEMBL document CHEMBL4382210, “Identification of novel benzothiopyranone compounds against Mycobacterium tuberculosis through scaffold morphing from benzothiazinones” (Eur J Med Chem, 2018).

In assay [1] the test system is Mycobacterium tuberculosis. The assay can be described thus: Antimicrobial activity against multi drug-resistant Mycobacterium tuberculosis 12611 after 7 days by MABA. Type of assay: functional. The note with it: Mycobacterium tuberculosis, 12611, 168 h. An outline of the steps: (§1)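 Strain H37Rv or clinical isolates grown to late log phase in 7H9-ADC-TG, washed, resuspended in PBS, filtered (8 µm) and frozen. On day 7 Tween 80 and alamar blue added, read 16–24 h later (ex 530/em 590). MIC = lowest concentration giving ≥90% fluorescence reduction versus bacterium-only controls.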
Background: Resazurin is reduced to fluorescent resorufin, in cell work by metabolically active cells.

In assay [2] the test system is Mycobacterium tuberculosis. Description: Antimicrobial activity against multi drug-resistant Mycobacterium tuberculosis 14231 after 7 days by MABA. Type of assay: functional. The conditions noted are these: Mycobacterium tuberculosis, 14231, 168 h. An outline of the steps:
as §1

What is called MIC90 is an inhibitory concentration at the 90% level, which refers to growth in some studies and to a panel of isolates in others. As to `O=c1cc(N2CCN(Cc3ccccc3)CC2)sc2c([N+](=O)[O-])cc(C(F)(F)F)cc12`, the results for the MIC90 in assay [1] and in assay [2] were 0.011 µg/mL (≈ 0.0245 µM) and 0.023 µg/mL (≈ 0.0512 µM), respectively.
In the same order, the values of `O=c1nc(N2CCN(CC3CCCCC3)CC2)sc2c([N+](=O)[O-])cc(C(F)(F)F)cc12` [MACOZINONE] are less than 0.002 µg/mL and less than 0.002 µg/mL.
The like results for `NNC(=O)c1ccncc1` [ISONIAZID] were, in that order, 19.5 µg/mL (≈ 142 µM) and greater than 40 µg/mL.
The like results for `CO[C@H]1/C=C/O[C@@]2(C)Oc3c(C)c(O)c4c(O)c(c(/C=N/N5CCN(C)CC5)c(O)c4c3C2=O)NC(=O)/C(C)=C\C=C\[C@H](C)[C@H](O)[C@@H](C)[C@@H](O)[C@@H](C)[C@H](OC(C)=O)[C@@H]1C` [RIFAMPIN] were, in that order, greater than 40 µg/mL and greater than 40 µg/mL.
On to `O=c1cc(N2CCN(CC3CCCCC3)CC2)sc2c([N+](=O)[O-])cc(C(F)(F)F)cc12`, for which the MIC90 in assay [1] and in assay [2] was less than 0.002 µg/mL each time.
